Screening results (PubChem)
Hits are enriched below; roughly 2.1% of the tested compounds scored in any of these assays.
Mot1-301 SUMO = yeast Mot1-301 growth rescue at high temperature, primary screen, SUMOylation pathway inhibitor project, S. cerevisiae, ATP luminescence, 38.5C; growth rescue, % at 18.8 µM; actives 1% (n = 320,000); S. cerevisiae Mot1-301 growth rescue; percent above DMSO median, 100 means doubled;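 active = every valid replicate shows activation above 250% relative to neutral control wells; inactive = the rest, any valid replicate at or below 250%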;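 also: OY570 slx delta 5 strain wells were the positive control but not used for scaling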
APOBEC3A inh = APOBEC3A ssDNA deaminase inhibitors, primary screen, selectivity assay for APOBEC3G inhibitor project, biochemical, FAM/TAMRA oligo cleavage fluorescence | recombinant A3A, FAM/TAMRA ssDNA deamination fluorescence | actives 0.41% (n = 330,000) | inhibition, % at 20 µM | DNA dC->dU-editing enzyme APOBEC-3A (Homo sapiens), P31941;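 active = at least 40% inhibition at 20 µM here, with at most 30% in a related deaminase screen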;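 also: plate controls were A3A with DMSO for no effect and wells lacking A3A enzyme for full effect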
Target sequence (P31941 whole entry, looked up): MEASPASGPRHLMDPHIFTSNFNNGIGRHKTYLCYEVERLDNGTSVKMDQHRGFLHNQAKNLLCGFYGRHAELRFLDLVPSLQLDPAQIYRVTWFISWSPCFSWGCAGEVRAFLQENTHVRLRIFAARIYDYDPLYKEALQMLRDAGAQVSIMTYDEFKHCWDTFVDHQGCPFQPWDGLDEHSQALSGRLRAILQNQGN
ASAP1 GAP inh = inhibitors of human ASAP1 ArfGAP activity, primary screen, biochemical, fluorescence polarization; Arf-GAP with SH3 domain, ANK repeat and PH domain-containing protein 1 (Homo sapiens), …; ASAP1-stimulated ARF1 GTP hydrolysis, GDP FP detection; inhibition, % at 16.5 µM; actives 0.19% (n = 360,000); in the data active = inhibition above about 25%;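 also: 0% = vehicle with enzyme and substrate and 100% = no enzyme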
ARFGAP1 inhibitor = inhibitors of rat ARFGAP1 GAP activity, primary screen, biochemical, fluorescence polarization, GDP tracer. ADP-ribosylation factor GTPase-activating protein 1 (Rattus norvegicus), Q62848. Arfgap1-stimulated ARF1 GTP hydrolysis, GDP FP detection. inhibition, % at 16.5 µM. actives 0.26% (n = 360,000). AID 651572, 2012;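 active = inhibition above a per-plate limit, mean inhibition of low control wells plus 3 SD, cut at about 25% in these data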;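 also: 0% = DMSO wells with enzyme and 100% = wells lacking Arfgap1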
Target sequence (Q62848 1-136 limits assumed): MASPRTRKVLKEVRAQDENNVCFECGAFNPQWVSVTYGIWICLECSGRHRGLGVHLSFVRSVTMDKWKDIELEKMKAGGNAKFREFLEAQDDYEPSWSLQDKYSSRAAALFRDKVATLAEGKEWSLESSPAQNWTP
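System: truncated rat Arfgap1 GAP domain / Medium: HEPES-based buffer, pH 7.5 / Also added: N-terminally truncated human ARF1-GTP substrate / Incubation: enzyme reaction 120 min at 25 °C after 20 min preincubation / Measured by: FP of antibody-bound GDP Alexa 633 tracer, ex 620/em 688 nm / Replicates: singlicate, each compound tested once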
A3G deaminase = APOBEC3G DNA deaminase inhibitors, primary screen, biochemical, fluorescence, single-stranded DNA substrate, uHTS | inhibition, % at 20 µM | DNA dC->dU-editing enzyme APOBEC-3G (Homo sapiens), Q9HC16 | recombinant A3G, ssDNA deamination FAM/TAMRA fluorescence | actives 0.28% (n = 330,000) | AID 493012, 2011;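 active = inhibition of at least 40% at 20 µM, with no more than 30% in the related APOBEC3A deaminase screen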;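 also: plate controls were DMSO wells with A3G for no effect and wells lacking A3G enzyme for full effect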
Target sequence (Q9HC16 whole entry, looked up): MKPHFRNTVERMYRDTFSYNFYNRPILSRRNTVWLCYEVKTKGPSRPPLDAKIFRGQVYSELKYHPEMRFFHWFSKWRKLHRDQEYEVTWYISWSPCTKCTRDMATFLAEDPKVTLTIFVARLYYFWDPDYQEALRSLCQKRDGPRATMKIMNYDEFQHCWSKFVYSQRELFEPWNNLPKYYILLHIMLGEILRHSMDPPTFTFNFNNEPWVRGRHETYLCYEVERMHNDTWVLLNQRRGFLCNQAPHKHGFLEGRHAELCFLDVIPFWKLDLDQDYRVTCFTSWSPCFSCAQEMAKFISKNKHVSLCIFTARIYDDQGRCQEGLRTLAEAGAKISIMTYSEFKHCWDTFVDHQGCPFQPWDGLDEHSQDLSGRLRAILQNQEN
Statin myotox sup = suppressors of statin myotoxicity in C2C12 myotubes, primary screen, cell-based, single point, plate reader; C2C12 myotubes + simvastatin, ATP luminescence, 48 h; scaled: DMSO 0, geranylgeraniol control 100; rescue of ATP level, % at 7.49 µM; actives 0.78% (n = 330,000); AID 602340, 2012;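 active = mean ATP rescue above about 67%, or every replicate alone reaching that limit, limit read from the data, passing the limit was not always enough; inconclusive = no clear call, values can overlap the other calls; inactive = mean under the limit and some replicate under it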;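 also: myotubes were challenged with 10 µM simvastatin during compound exposure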
APOBEC3G confirm = APOBEC3G deaminase inhibitor retest, confirmation, biochemical, fluorescence, single-stranded DNA substrate, single concentration; inhibition, % at 20 µM; AID 493152, 2011; recombinant A3G ssDNA deaminase, UDG/FAM-TAMRA fluorescence; actives 72% (n = 890); shares compounds with A3G deaminase;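 active = inhibition reaching a set limit in any replicate at 20 µM, the limit being 80% of the first screen's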
UDG A3G counter = E. coli UDG inhibitors, confirmation, counter-screen for APOBEC3G inhibitor project, biochemical, single concentration, fluorescence, FAM/TAMRA oligo. shares compounds with A3G deaminase. UDG counterscreen. inhibition, % at 20 µM. 710 tested, under 10 active;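 active = compounds giving 40% or more inhibition at 20 µM in any one of the three replicates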;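 also: plate controls were DMSO wells with UDG and oligo for no effect and DMSO wells lacking both for full effect; inhibitors lower the FAM signal released by uracil excision and alkaline cleavage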
* marks the source's active call; other numbers are inactive results; ? = inconclusive; . = not tested or not shown.

SMILES | Mot1-301 SUMO | APOBEC3A inh | ASAP1 GAP inh | ARFGAP1 inhibitor | A3G deaminase | Statin myotox sup | APOBEC3G confirm | UDG A3G counter
COc1ccc(NC(=O)N(C)C[C@H]2Oc3ccc(NS(=O)(=O)c4cn(C)cn4)cc3C(=O)N([C@@H](C)CO)C[C@@H]2C)cc1 | . | . | . | . | . | 31 | . | .
O=C1CC(c2ccc(O)c(O)c2)Oc2c1ccc(O)c2O (centres undefined) | -11 | 25 | -1 | -11 | 41* | 13 | 55* | .
C=C(C)C(=O)Nc1ccc2c(c1)OCCOCCOCCO2 | -6 | 20 | 0 | 7 | 78* | . | 86* | .
COc1ccc(N2C(=O)N(Cc3ccc(C)cc3)c3ccccc3S2(=O)=O)cc1 | -10 | 5 | -2 | 3 | 47* | 39 | -1 | .
COC(=O)c1sc(NC(=O)CSc2nnnn2C)nc1C | 7 | -1 | -1 | -6 | 56* | -36 | -6 | 0
COCC#Cc1ccc2c(c1)O[C@@H](CN(C)Cc1ccc(F)cc1)[C@@H](C)CN([C@H](C)CO)S2(=O)=O | . | . | . | . | . | 7 | . | .
c1cncc(-c2nn3c(Cn4cnc5ccccc54)nnc3s2)c1 | -21 | -1 | -13 | 0 | 53* | -1 | 13 | 3
C[C@@H]1CN([C@H](C)CO)C(=O)Cc2cc(NS(=O)(=O)c3ccc(Cl)cc3)ccc2O[C@@H]1CN(C)Cc1ccc(Cl)c(Cl)c1 | . | . | . | . | . | 54 | . | .
OCCNCCNCc1ccc(-c2ccccc2)cc1 | 16 | 0 | 3 | -2 | -1 | . | . | .
COc1ccccc1-c1ccc2c(c1)[C@H]1[C@H](CCN1S(=O)(=O)c1cccc(C)c1)[C@@H](CO)N2 | . | . | . | . | . | 31 | . | .
COC(=O)CCC(=O)Nc1sc(C)c(C)c1C(N)=O | -16 | 0 | 8 | 14 | 57* | 111* | 55* | -1
CCc1cc(-c2n[nH]c(=S)n2CC)cs1 | -11 | -3 | 7 | -3 | 52* | -4 | 83* | 0
CCN1[C@H](C(=O)NC2CCCC2)[C@@H](CO)[C@@H]2Cn3c(ccc(-c4ccccc4F)c3=O)[C@@H]21 | . | . | . | . | . | 4 | . | .
Cc1cc(C)n(CCc2nc(-c3ccc(C)o3)cs2)n1 | -15 | 2 | 19 | -3 | 47* | 18 | 40* | .
CCOC(=O)c1oc2cc(O)c(CC)cc2c(=O)c1-c1cscn1 | 147 | -4 | 16 | -1 | -4 | 2 | . | .
COc1ccc(/C=N/Nc2cc(N3CCOCC3)ncn2)c(OC)c1 | 6 | 0 | 16 | 7 | -2 | -11 | . | .
CCC(C)(C)c1nnc(NC(=O)C2CCN(C(=O)c3ccco3)CC2)s1 | -10 | 3 | 11 | 8 | 67* | 24 | 80* | -2
COc1cccc2cc(-c3n[nH]c(=S)n3C)oc12 | -16 | -9 | -22 | -4 | 54* | . | 80* | 2
S=c1[nH]nc(Nc2ccccc2Cl)s1 | -10 | -8 | -4 | 4 | 45* | . | 66* | 1
CCn1c(SCC(=O)Nc2ccc(OC)cc2)nnc1-c1ccco1 | 71 | -7 | -1 | 6 | -8 | 1 | . | .
Cc1ccccc1C(=O)NNC(=S)NC(=O)COc1ccccc1 | 43 | -8 | 8 | 0 | 44* | . | 64* | -2
Cc1cc(C(=O)CSc2nnc(-c3cccs3)n2Cc2ccccc2)c(C)n1C | 7 | -5 | 6 | 9 | -9 | 23 | . | .
c1ccc(-c2nn3c(Cn4cnc5ccccc54)nnc3s2)cc1 | 20 | 11 | 3 | 9 | 49* | 50 | 43* | 3
CCOC(=O)N1CCN(C(=O)c2ccc(OCC)c(OCC)c2)CC1 | -4 | -3 | 0 | 1 | -5 | 0 | . | .
C=CCn1c(-c2cccc([N+](=O)[O-])c2)n[nH]c1=S | -8 | -2 | -11 | -4 | 43* | . | 68* | 5
SMILES | Mot1-301 SUMO | APOBEC3A inh | ASAP1 GAP inh | ARFGAP1 inhibitor | A3G deaminase | Statin myotox sup | APOBEC3G confirm | UDG A3G counter
O=C(N/N=C/c1cccnc1)c1[nH]ncc1Br | 13 | 0 | 6 | -4 | -3 | 3 | . | .
C=CCn1c(OCc2ccccc2)n[nH]c1=S | 9 | -3 | -2 | -3 | 41* | 0 | 67* | -2
O=C1NC(=NCc2ccccc2)S/C1=C\c1ccccc1 | 6 | 2 | 9 | 3 | 4 | . | . | .
COc1cccc2c(C)nc(Nc3nc(CSc4nnc(C)s4)cc(=O)[nH]3)nc12 | -2 | 25 | 2 | 14 | 41* | -16 | 5 | .
C[C@H]1CN([C@@H](C)CO)C(=O)c2cccc(NC(=O)Nc3ccccc3)c2O[C@H]1CN(C)C(=O)Nc1ccc(C(F)(F)F)cc1 | . | . | . | . | . | -47 | . | .
C/C(CC(=O)Nc1cccc(Cl)c1Cl)=N\NC(=O)C(=O)N1CCCC1 | 0 | -2 | 2 | -1 | -9 | 5 | . | .
C[C@@H]1CN([C@@H](C)CO)C(=O)c2cc(C#CC3CC3)cnc2O[C@H]1CN(C)C(=O)CC1CC1 | . | . | . | . | . | 0 | . | .
O=c1c2cc([N+](=O)[O-])ccc2sn1-c1ccccc1 | . | . | -8 | -10 | . | -12 | . | .
O=C(CSC(=O)c1ccccc1)Nc1ccccc1F | 131 | 1 | -13 | -4 | 41* | 6 | 37* | -3
Cc1ccc(NC(=S)c2ccc3ccccc3n2)c(C)c1 | 190 | 3 | 6 | 1 | 46* | -22 | 22* | -5
COC(=O)CCC(=O)Nc1sc(Cc2ccccc2)c(C)c1C(N)=O | -26 | 0 | 6 | 3 | 45* | . | 57* | 0
CCc1ccccc1N(CC)C(=O)c1cn(CC)c(=O)c2cc(OC)c(OC)cc12 | 0 | -3 | 14 | -12 | -1 | 1 | . | .
CCOCc1cnc(C)nc1NCC(=O)c1c(C)[nH]c2ccccc12 | 2 | 36 | 6 | -7 | 19 | 9 | . | .
